ChEMBL document CHEMBL4689842, “EUbOPEN Chemogenomics Library wave 1” (2021)
Values joined by “and” are separate entries in the source; they are usually repeats but may differ in a detail not shown here. Identical values can stand only once.

Experiments:
Assay type in all cases: toxicity, cell-based
[1] = test system: Fibroblast; assay: Multiplex assay against human fibroblast
Summary of the method: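 Phenotypes for tubulin, mitochondrial mass and membrane permeability are expressed as per cents of healthy-nucleus cells. Cells were stained live at seeding with Hoechst33342, BioTracker Green Microtubule Cytoskeleton Dye, MitoTracker Red and Annexin V Alexa Fluor 680, then imaged after compound addition on a CQ1 microscope at 37°C and 5% CO2. Machine-learning gating in CellPathfinder separated Hoechst high-intensity objects from normal cells, divided normal cells by nuclear state (healthy, pyknosed, fragmented) and divided pyknosed cells into mitotic or apoptotic.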

[2] = test system: HEK-293T; assay: Incucyte cell viability with HEK293T; settings: human, 10 µM, compound concentration 10 uM; note: filed as whole numbers so only -1 and 0 and 1 occur
[3] = test system: U2OS; assay: Incucyte cell viability with U2OS; settings: human, 10 µM, compound concentration 10 uM; note: filed as whole numbers so only -1 and 0 and 1 occur
[4] = 12 h, 1 µM, compound concentration 1 uM, replicate 1
[5] = 12 h, 1 µM, compound concentration 1 uM, replicate 2
[6] = 12 h, 10 µM, compound concentration 10 uM, replicate 1
[7] = 12 h, 10 µM, compound concentration 10 uM, replicate 2
[8] = 24 h, 1 µM, compound concentration 1 uM, replicate 1
[9] = 24 h, 1 µM, compound concentration 1 uM, replicate 2
[10] = 24 h, 10 µM, compound concentration 10 uM, replicate 1
[11] = 24 h, 10 µM, compound concentration 10 uM, replicate 2
[12] = 48 h, 10 µM, compound concentration 10 uM, replicate 1
[13] = 48 h, 10 µM, compound concentration 10 uM, replicate 2
[14] = 0 h, replicate number 1, timepoint 0 hours
[15] = 12 h, replicate number 1, timepoint 12 hours
[16] = 18 h, replicate number 1, timepoint 18 hours
[17] = 24 h, replicate number 1, timepoint 24 hours

SMILES: CC(C)Oc1ccc(C(=O)N[C@H](CNC(=O)CN(C)C)Cc2ccc(-c3cn4cccc([C@H](C)O)c4n3)cc2)cc1Cl [GSK-923295A]
- Population Apoptotic (%) [1, 4]: 71%
- Population Fragmented Nuclei (%) [1, 4]: 32%
- Population Healthy Nuclei (%) [1, 4]: 48%
- Population Hoechst High Intensity Objects (%) [1, 4]: 12%
- Population Membrane Permeable-Phenotype (%) [1, 4]: 9%
- Population Mitochondria Different-Phenotype (%) [1, 4]: 5%
- Population Mitotic Cells (%) [1, 4]: 28%
- Population Normal (%) [1, 4]: 87%
- Population Pyknosed Nuclei (%) [1, 4]: 18%
- Population Tubulin-Different-Phenotype (%) [1, 4]: 20%
- Total Cell Count [1, 4]: 256
- Population Apoptotic (%) [1, 5]: 100%
- Population Fragmented Nuclei (%) [1, 5]: 49%
- Population Healthy Nuclei (%) [1, 5]: 43%
- Population Hoechst High Intensity Objects (%) [1, 5]: 31%
- Population Mitochondria Different-Phenotype (%) [1, 5]: 31%
- Population Mitotic Cells (%) [1, 5]: 0%
- Population Normal (%) [1, 5]: 68%
- Population Pyknosed Nuclei (%) [1, 5]: 7%
- Population Tubulin-Different-Phenotype (%) [1, 5]: 40%
- Total Cell Count [1, 5]: 74
- Population Apoptotic (%) [1, 6]: 53% and 65%
- Population Fragmented Nuclei (%) [1, 6]: 34% and 27%
- Population Healthy Nuclei (%) [1, 6]: 34% and 50%
- Population Hoechst High Intensity Objects (%) [1, 6]: 30% and 28%
- Population Mitochondria Different-Phenotype (%) [1, 6]: 11% and 7%
- Population Mitotic Cells (%) [1, 6]: 46% and 34%
- Population Normal (%) [1, 6]: 69% and 71%
- Population Pyknosed Nuclei (%) [1, 6]: 30% and 21%
- Population Tubulin-Different-Phenotype (%) [1, 6]: 82% and 59%
- Population Apoptotic (%) [1, 7]: 75% and 30%
- Population Healthy Nuclei (%) [1, 7]: 28% and 73%
- Population Membrane Permeable-Phenotype (%) [1, 7]: 42% and 30%
- Population Mitotic Cells (%) [1, 7]: 25% and 69%
- Population Normal (%) [1, 7]: 65% and 97%
- Population Pyknosed Nuclei (%) [1, 7]: 16% and 17%
- Population Tubulin-Different-Phenotype (%) [1, 7]: 92% and 100%
- Total Cell Count [1, 7]: 75 and 76
- Population Apoptotic (%) [1, 8]: 65%
- Population Fragmented Nuclei (%) [1, 8]: 27%
- Population Healthy Nuclei (%) [1, 8]: 58%
- Population Hoechst High Intensity Objects (%) [1, 8]: 18%
- Population Membrane Permeable-Phenotype (%) [1, 8]: 6%
- Population Mitochondria Different-Phenotype (%) [1, 8]: 7%
- Population Mitotic Cells (%) [1, 8]: 34%
- Population Normal (%) [1, 8]: 81%
- Population Pyknosed Nuclei (%) [1, 8]: 14%
- Population Tubulin-Different-Phenotype (%) [1, 8]: 10%
- Total Cell Count [1, 8]: 266
- Population Apoptotic (%) [1, 9]: 100%
- Population Fragmented Nuclei (%) [1, 9]: 58%
- Population Healthy Nuclei (%) [1, 9]: 34%
- Population Hoechst High Intensity Objects (%) [1, 9]: 26%
- Population Membrane Permeable-Phenotype (%) [1, 9]: 10%
- Population Mitochondria Different-Phenotype (%) [1, 9]: 15%
- Population Mitotic Cells (%) [1, 9]: 0%
- Population Normal (%) [1, 9]: 73%
- Population Pyknosed Nuclei (%) [1, 9]: 6%
- Population Tubulin-Different-Phenotype (%) [1, 9]: 25%
- Total Cell Count [1, 9]: 79
- Population Apoptotic (%) [1, 10]: 64% and 60%
- Population Fragmented Nuclei (%) [1, 10]: 34% and 27%
- Population Healthy Nuclei (%) [1, 10]: 44% and 54%
- Population Hoechst High Intensity Objects (%) [1, 10]: 34% and 39%
- Population Membrane Permeable-Phenotype (%) [1, 10]: 26% and 10%
- Population Mitochondria Different-Phenotype (%) [1, 10]: 26% and 11%
- Population Mitotic Cells (%) [1, 10]: 35% and 39%
- Population Normal (%) [1, 10]: 65% and 60%
- Population Pyknosed Nuclei (%) [1, 10]: 20% and 17%
- Population Tubulin-Different-Phenotype (%) [1, 10]: 76% and 61%
- Population Apoptotic (%) [1, 11]: 75% and 35%
- Population Healthy Nuclei (%) [1, 11]: 35% and 64%
- Population Mitochondria Different-Phenotype (%) [1, 11]: 96%
- Population Mitotic Cells (%) [1, 11]: 25% and 65%
- Population Normal (%) [1, 11]: 50% and 97%
- Population Pyknosed Nuclei (%) [1, 11]: 9% and 24%
- Population Tubulin-Different-Phenotype (%) [1, 11]: 73% and 100%
- Total Cell Count [1, 11]: 83 and 72
- Population Apoptotic (%) [1, 12]: 71%
- Population Fragmented Nuclei (%) [1, 12]: 35%
- Population Healthy Nuclei (%) [1, 12]: 50%
- Population Hoechst High Intensity Objects (%) [1, 12]: 46%
- Population Membrane Permeable-Phenotype (%) [1, 12]: 11%
- Population Mitochondria Different-Phenotype (%) [1, 12]: 7%
- Population Mitotic Cells (%) [1, 12]: 28%
- Population Normal (%) [1, 12]: 53%
- Population Pyknosed Nuclei (%) [1, 12]: 13%
- Population Tubulin-Different-Phenotype (%) [1, 12]: 65%
- Total Cell Count [1, 12]: 96
- Population Apoptotic (%) [1, 13]: 57%
- Population Fragmented Nuclei (%) [1, 13]: 32%
- Population Healthy Nuclei (%) [1, 13]: 55%
- Population Hoechst High Intensity Objects (%) [1, 13]: 35%
- Population Membrane Permeable-Phenotype (%) [1, 13]: 9%
- Population Mitochondria Different-Phenotype (%) [1, 13]: 6%
- Population Mitotic Cells (%) [1, 13]: 42%
- Population Normal (%) [1, 13]: 64%
- Population Pyknosed Nuclei (%) [1, 13]: 11%
- Population Tubulin-Different-Phenotype (%) [1, 13]: 71%
- Total Cell Count [1, 13]: 281
- Growth Rate [2, 14]: 0
- Growth Rate ([2]; 6 h, replicate number 2, timepoint 6 hours): 0
- Growth Rate [2, 15]: 0
- Growth Rate [2, 16]: 0
- Growth Rate [2, 17]: 0
- Growth Rate [3, 14]: 0
- Growth Rate ([3]; 6 h, replicate number 1, timepoint 6 hours): 0
- Growth Rate [3, 15]: 0
- Growth Rate [3, 16]: 0
- Growth Rate [3, 17]: 0
